From PubChem BioAssay
PAX8 reporter: inhibitors of PAX8 transcriptional activity in RMG-I cells; RMG-I TPO-luciferase reporter, SteadyGlo, 24 h; inhibition, % at 12.6 µM; 360,000 compounds, 1.2% hits; AID 652154;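 active means mean replicate inhibition at least 60% with every replicate also reaching 60%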;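 further: luciferase light reporting Pax8 driven TPO promoter activity; plate controls were median of neutral control wells for no effect and mitoxantrone controls for full effect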
FGF22 binding: shifts melting point of recombinant human FGF22. Q9HCT0. recombinant FGF22 thermal shift, SYPRO orange fluorescence; percent of sucrose octasulfate shift, DMSO zero. activity (Tm shift, normalised), % at 9.99 µM. 340,000 compounds, 1.5% hits. AID 651658;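 active means mean Tm shift, scaled 0 neutral to 100 positive control, at about 1.3% or above, every replicate too, limit read from the data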
Target sequence (Q9HCT0 whole entry, looked up): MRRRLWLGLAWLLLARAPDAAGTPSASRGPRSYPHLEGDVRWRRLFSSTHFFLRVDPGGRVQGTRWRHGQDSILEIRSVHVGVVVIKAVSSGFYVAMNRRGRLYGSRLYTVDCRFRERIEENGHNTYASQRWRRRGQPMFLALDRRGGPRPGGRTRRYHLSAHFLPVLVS
FN deposition inh: fibronectin deposition inhibition; AH1F fibroblasts, Alexa488-fibronectin deposition fluorescence, overnight; inhibition, % at 12.6 µM; 350,000 compounds, 0.086% hits; AID 743247;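 active means mean inhibition across replicates of 30% or more, regardless of how many single replicates reach that level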;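 further: positive control wells lacked labelled fibronectin entirely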
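Schedule: 1 h cell adhesion before compound, then overnight fibronectin incubation; test system: AH1F fibroblast monolayer depositing Alexa488-labelled fibronectin into matrix; quantity: 10000 AH1F cells per well; probe or stimulus: fluorescent fibronectin at 24 nM final; signal: fluorescence, ex 485 nm, em 525 nm; evaluation: percent inhibition as loss of matrix-bound fibronectin fluorescence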
EWS-Fli inh: blocks EWS/Fli oncoprotein-driven transcription; 350,000 compounds, 0.67% hits; A673 NR0B1-luciferase reporter, viability-normalised; inhibition, % at 12.6 µM;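 active means mean inhibition of at least 50% after viability correction, with every replicate also passing that limit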;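 further: firefly luciferase signal divided by Alamar Blue viability fluorescence both relative to DMSO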
PGC1a acetyl inh: lowers PGC1a acetylation signal in U2OS cells | 350,000 compounds, 0.17% hits | AlphaScreen anti-acetyl-lysine; with virally co-expressed GCN5 acetyltransferase | AID 651687 | inhibition, % at 15.6 µM;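 active means every replicate shows inhibition of at least 40%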;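 further: 0% = neutral control wells and 100% = positive control wells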
Env fusion inh: blocks HIV Env-driven cell-cell fusion | HeLa-JRFL Env/CEM21 cell fusion, luciferase | inhibition, % at 12.3 µM | 360,000 compounds, 1.1% hits | AID 651610;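 active means mean replicate inhibition score of at least 50 and every replicate individually at or above 50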;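 further: 0% = plate neutral controls and 100% = maraviroc near 300 nM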
Active calls of the source: *; i = inactive; · = not tested or not shown; [ ] = another dose, or the depositor's remark. Rows were chosen to be rich in hits. Some 3.1% of all compounds tested hit in one or more screens of this group.

SMILES	PAX8 reporter	FGF22 binding	FN deposition inh	EWS-Fli inh	PGC1a acetyl inh	Env fusion inh
Cc1cc[n+](CC[n+]2ccc(C)cc2)cc1	4	0	-2	-22	-1	-31
C[C@H](CO)N1C[C@H](C)[C@H](CN(C)S(=O)(=O)c2ccccc2)Oc2ccc(NC(=O)CCCCCC(=O)Nc3ccccc3N)cc2C1=O	12	0	·	-5	-6	·
CO[C@@H]1CN(C)C(=O)c2ccc(NC(=O)Nc3cccc(F)c3)cc2OC[C@H](C)N(C(=O)Nc2c(C)noc2C)C[C@H]1C	9	0	-7	-5	-4	·
CCOC(=O)c1oc2cccc(O)c2c1CN(Cc1ccccc1)C(C)=O	·	·	2	·	-2	60*
C[C@@H]1CN([C@@H](C)CO)C(=O)c2cc(NC(=O)CCN3CCOCC3)ccc2O[C@H]1CN(C)S(=O)(=O)c1ccc(Cl)cc1	1	0	·	-9	5	·
O=C(c1ccccc1F)N1CC(=O)N2[C@H](C1)[C@@H](c1ccc(-c3ccccc3)cc1)[C@@H]2CO	10	·	·	3	10	·
CC(=O)c1sc(NC(=O)CCS(=O)(=O)c2ccc(Cl)cc2)nc1C	89*	0	-9	6	·	5
C[C@@H]1CN([C@H](C)CO)C(=O)Cc2cc(NS(=O)(=O)c3cn(C)cn3)ccc2O[C@H]1CN(C)S(=O)(=O)c1cccs1	-12	0	-2	-2	7	10[16.7 µM]
O=C(NCCC1=CCCCC1)Nc1ccc2nsnc2c1	-146	43*	-9	-74	·	-33
O=C(CSc1nc2ccccc2s1)NCCOc1ccccc1	93*	0	13	-32	2	·
CCC(C(=O)OCC(=O)c1c(N)n(CC(C)C)c(=O)n(C)c1=O)c1ccccc1 (stereo unspecified)	17	0	-3	26	9	60*
COc1ccc(C(=O)NCc2nnc(SCC(=O)N3CCC(C)CC3)o2)cc1OC	·	·	·	·	3	·
Cc1cc(C)c2nc(C(F)(F)F)nc(N3CCN(C(=O)c4ccco4)CC3)c2c1	25	·	15	·	4	73*
CC(=O)Nc1cccc2c1C(=O)N(c1cccc(OC(C)=O)c1)C2=O	11	42	3	12	·	15
O=C1/C(=C\c2ccco2)SC(=S)N1c1ccc(O)cc1	91*	0	-3	-1	·	·
Cc1nnc(N/N=C/c2ccccc2F)n1N	20	0	5	2	30	-5
Cc1ccccc1S(=O)(=O)N1C[C@H]2[C@H]3C(=O)N(C4CCCCC4)C(=O)[C@H]3CC(=O)[C@H]2[C@@H]1c1ccc(Cl)cc1	4	0	·	-5	-23	132*
Cc1ccc(S(=O)(=O)Nc2ccc3c(c2)nc(CCN2CCCC2)n3C)cc1	94*	0	-2	1	4	-5
COc1ccccc1C#Cc1ccc2c(c1)O[C@H](CN(C)Cc1cncnc1)[C@H](C)CN([C@H](C)CO)S2(=O)=O	41	0	·	13	1	1[16.7 µM]
Cc1ccc(S(=O)(=O)Nc2ccc3c(c2)C(=O)N([C@H](C)CO)C[C@H](C)[C@H](CN(C)S(=O)(=O)c2ccc(F)cc2)OCCCC[C@H](C)O3)cc1	68*	0	·	16	-8	-81[16.7 µM]
Cc1nn(C)c(C)c1/C=N/NC(=O)C(C)(C)Oc1ccc(Cl)cc1	·	0	·	4	-16	·
C[C@H]1CN([C@@H](C)CO)C(=O)Cc2cc(NS(=O)(=O)c3ccccc3)ccc2O[C@@H]1CN(C)Cc1ccc(C(=O)O)cc1	·	0	3	-12	7	-31[16.7 µM]
COc1ccc(/C=C/C(=O)c2ccc(O)cc2)cc1	·	1.5*	·	-91	3	·
CCOc1cc(CNc2ncn[nH]2)ccc1OCC(=O)NC(C)(C)C	-2	43*	-2	3	11	8
COc1ccccc1N=C1SC(C(=O)Nc2cccc(Cl)c2Cl)C(N)=C1C(N)=O (stereo unspecified)	-6	0	-3	55*	-9	-15
COc1ccc(CCN2C(=O)c3[nH]nc(-c4ccccc4O)c3C2c2ccccc2)cc1OC (stereo unspecified)	29	·	-15	·	-53	147*
C/C(=N\NC(=O)c1cccc(Cl)c1)C1C(=O)c2ccccc2C1=O	·	0	-2	-36	-3	57*
